The values that follow come from ChEMBL document CHEMBL3865794, “Novel securinine derivatives as topoisomerase I based antitumor agents” (Eur J Med Chem, 2016).

Usually IC50 stands for the concentration that inhibits the measured activity by half. For orientation: inhibition means the percentage by which the read-out fell short of the control.

Experiment [1] can be described thus: Growth inhibition of human A549 cells after 72 hrs by MTT assay. The format is functional, cell-based. To be noted: Homo sapiens, A549, 72 h. Summed up: (§1)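 Cells seeded at 5 × 10³ per well and incubated overnight in medium with 10% FBS. Medium then replaced with fresh medium containing compound at […] for 72 h. MTT (5 mg/mL stock, 20 µL per well) added for 4 h at 37 °C, formazan dissolved in DMSO, absorbance read at 570 nm. Each dose run in parallel triplicate. IC50 taken from mean absorbance versus concentration curves.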

Experiment [2] can be described thus: Growth inhibition of human HeLa cells after 72 hrs by MTT assay. To be noted: Homo sapiens, HeLa, 72 h. The format is functional, cell-based. In a few lines:
as §1

Experiment [3] can be described thus: Growth inhibition of human HepG2 cells after 72 hrs by MTT assay. It counts as functional, cell-based. To be noted: Homo sapiens, HepG2, 72 h. Summed up:
as §1
In general terms: Formazan colour is commonly taken as a measure of viable cells.

A short description of experiment [4]: Growth inhibition of human SH-SY5Y cells after 72 hrs by MTT assay. It counts as functional, cell-based. To be noted: Homo sapiens, SH-SY5Y, 72 h. In a few lines:
as §1

Experiment [5] has as its target T1, DNA topoisomerase 1 (Homo sapiens) (UniProt P11387).
T1 sequence (whole entry): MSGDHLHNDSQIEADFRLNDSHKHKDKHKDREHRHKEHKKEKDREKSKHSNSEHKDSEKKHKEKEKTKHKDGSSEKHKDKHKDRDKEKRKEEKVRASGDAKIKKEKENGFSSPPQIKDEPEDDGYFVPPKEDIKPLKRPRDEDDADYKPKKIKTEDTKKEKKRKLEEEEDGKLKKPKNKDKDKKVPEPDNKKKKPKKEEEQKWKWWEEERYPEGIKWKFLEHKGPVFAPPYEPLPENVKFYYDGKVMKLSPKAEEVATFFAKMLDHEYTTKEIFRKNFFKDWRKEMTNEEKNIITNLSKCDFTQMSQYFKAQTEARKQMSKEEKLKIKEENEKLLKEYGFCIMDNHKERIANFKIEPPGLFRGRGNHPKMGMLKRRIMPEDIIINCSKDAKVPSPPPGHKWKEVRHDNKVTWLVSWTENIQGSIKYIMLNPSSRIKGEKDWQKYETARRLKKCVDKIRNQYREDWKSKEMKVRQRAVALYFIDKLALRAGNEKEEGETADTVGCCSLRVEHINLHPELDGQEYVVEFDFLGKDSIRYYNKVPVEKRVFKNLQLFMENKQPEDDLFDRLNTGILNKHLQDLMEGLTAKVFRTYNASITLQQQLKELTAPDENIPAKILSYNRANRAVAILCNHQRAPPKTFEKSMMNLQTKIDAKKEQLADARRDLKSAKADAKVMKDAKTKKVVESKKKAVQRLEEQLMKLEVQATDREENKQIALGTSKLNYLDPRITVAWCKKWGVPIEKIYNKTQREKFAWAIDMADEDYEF
Kind of experiment: Inhibition of DNA topoisomerase 1 (unknown origin) assessed as reduction in topoisomerase 1-DNA complex formation preincubated for 20 mins followed by supercoiled pBR322 plasmid DNA addition measured after 3 mins by electrophoretic mobility shift assay. In general terms: A gel shift assay detects complexes by their altered migration in electrophoresis.

The target of experiment [6] is T1, DNA topoisomerase 1 (Homo sapiens). Kind of experiment: Inhibition of DNA topoisomerase 1 (unknown origin) assessed as reduction in relaxation of supercoiled pBR322 plasmid DNA at 100 uM incubated for 30 mins by agarose gel electrophoresis relative to control. In a few lines: (§2)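 Supercoiled pBR322 DNA incubated with Topo I in the presence or absence of compound for 30 min at 37 °C. Reaction stopped with dye solution of bromophenol blue, xylene cyanol and glycerol. Products run on 1% agarose in 1× TAE for 40 min, then EB-stained and UV-imaged. Inhibition rate derived from gel gray-scale analysis relative to control. Camptothecin served as positive control.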

Experiment [7] is described as follows: Antiproliferative activity against human SW480 cells after 48 hrs by MTT assay. It counts as functional, cell-based. The settings on record: SW480, 48 h.
The species entered for experiment [8] is Bos taurus. The experiment is described as follows: Inhibition of calf thymus DNA topoisomerase 1 assessed as DNA-insertion by measuring reduction in conversion of negatively supercoiled pBR322 plasmid DNA to relaxed DNA at 25 uM preincubated followed by substrate addition measured after 30 mins by ethidium bromide staining based agarose gel electrophoresis. In a few lines:
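Calf thymus Topo I (20 units) and negatively supercoiled pBR322 DNA with test compound or ethidium bromide in Topo I buffer (50 mM Tris-HCl pH 7.5, 10 mM MgCl2, 50 mM KCl, 0.1 mM EDTA, 0.5 mM DTT, BSA), 30 min at 37 °C. 1% agarose gel in 1× TAE, 40 min. Ethidium bromide stain 30 min, UV imaging.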

Experiment [9] addresses T1, DNA topoisomerase 1 (Homo sapiens). The experiment is described as follows: Inhibition of DNA topoisomerase 1 (unknown origin) assessed as reduction in relaxation of supercoiled pBR322 plasmid DNA incubated for 30 mins by agarose gel electrophoresis. In a few lines:
as §2

A short description of experiment [10]: Growth inhibition of human L02 cells after 72 hrs by MTT assay. The format is cell-based. To be noted: L02, 72 h. In a few lines: as §1
The test system of experiment [11] is A549. Kind of experiment: Selectivity index, ratio of IC50 for human L02 cells to IC50 for human A549 cells. The format is functional.
For experiment [12], the species on record is Bos taurus. Kind of experiment: Inhibition of calf thymus DNA topoisomerase 1-mediated DNA cleavage assessed as drug-enzyme-DNA covalent ternary complex formation by measuring increase in linear band using negatively supercoiled pBR322 plasmid DNA as substrate at 25 to 50 uM after 30 mins by agarose gel electrophoresis. Summed up:
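Calf thymus Topo I (30 units) and negatively supercoiled pBR322 in Topo I buffer (pH 7.5), 30 min at 37 °C. Test compounds at 25–200, camptothecin at […]. Trapped with 1% SDS, then proteinase K 0.8 mg/mL, 10 min at 50 °C. 1% agarose/TAE run 30 min at 60 V, ethidium bromide stain, second 30-min electrophoresis. Scored as supercoiled-to-nicked/linear conversion under UV.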

Active and inactive are the calls of the source. The calls are words filed in the database; no cut-off is given here.

For the compound `O=C1O[C@@]23C[C@@H](C=CC2=C1[C@H](O)c1ccc([N+](=O)[O-])cc1)N1CCCC[C@@H]13`, the IC50 was 2.23 µM in experiment [1], 8 µM in experiment [2], 4.19 µM in [3] and 8.48 µM in experiment [4]. In addition, the inhibition result in experiment [5] is “Dose-dependent effect”.

Consider `O=C1C=C2C=C[C@@H]3C[C@@]2(O1)[C@H]1CCCCN31` [SECURININE], for which the inhibition in [6] was 23.9%. In addition, the IC50 in [7] stood at 25.9 µM; in experiment [1], 23.6 µM; in experiment [2] it was 50.2 µM; in [3], 36.9 µM; in experiment [4] it was 78.9 µM.

`CC[n+]1c(-c2ccccc2)c2cc(N)ccc2c2ccc(N)cc21`: in experiment [8], the inhibition entry is “Active”.

With `O=C1O[C@@]23C[C@@H](C=CC2=C1[C@@H](O)c1ccc([N+](=O)[O-])cc1)N1CCCC[C@@H]13`, the half-inhibitory concentration (IC50) in experiment [1] turned out to be 1.98 µM; in experiment [2], 7.99 µM; in [3], 4.01 µM; in [4], 8.52 µM. In addition, the inhibition entry in [5] is “Dose-dependent effect”.

As for `O=C1O[C@@]23C[C@@H](C=CC2=C1C(O)c1ccc([N+](=O)[O-])cc1)N1CCCC[C@@H]13` (stereo partly specified), the values for the inhibition in experiment [6] and in experiment [9] were 56.7% and “Dose-dependent effect”, respectively. Moreover, the IC50 is 2.21 µM in experiment [1]; 8.26 µM in experiment [2]; 4.13 µM in experiment [3]; 8.5 µM in experiment [4]; 16.7 µM in [10]. In addition, in experiment [11], the “Ratio IC50” value is 6.26 - 7.56.

`O=C1O[C@@]23C[C@@H](C=CC2=C1C(O)c1ccc(C(F)(F)F)cc1)N1CCCC[C@@H]13` (stereo in doubt; 4a-6): the IC50 in experiment [1] worked out at 2.91 µM; in [2] it was 8.99 µM; in [3] it was 2.42 µM; in [4], 8.57 µM; in experiment [10] it was 18.2 µM. Moreover, in experiment [11], the “Ratio IC50” value was 6.26 - 7.56.

On to `O=C1O[C@@]23C[C@@H](C=CC2=C1C(O)c1ccccc1)N1CCCC[C@@H]13` (stereo partly specified), for which, in experiment [6], the inhibition was 24%. For the same compound, the IC50 came out at 7.05 µM in [1], 21.4 µM in experiment [2], 20.1 µM in experiment [3] and 25.4 µM in [4].

Turning to `O=C1O[C@@]23C[C@@H](C=CC2=C1C(O)c1cccc(Cl)c1)N1CCCC[C@@H]13` (stereo partly specified), the inhibition in experiment [6] was determined as 35.3%. Further, the IC50 in [1] is 11.1 µM; in [2], 15.6 µM; in [3] it was 17.8 µM; in experiment [4] it was 27.8 µM.

For the compound `Cc1ccc(C(O)C2=C3C=C[C@@H]4C[C@@]3(OC2=O)[C@H]2CCCCN42)cc1` (stereo partly specified), in [6], the inhibition is 27.1%. Also, the IC50 stood at 8.81 µM in experiment [1], 9.07 µM in experiment [2], 7.09 µM in experiment [3] and 15.1 µM in experiment [4].

`O=C1O[C@@]23C[C@@H](C=CC2=C1C(O)c1ccccc1F)N1CCCC[C@@H]13` (stereo partly specified): the inhibition in [6] amounted to 42.3%. For the same compound, the IC50 in [1] worked out at 6.89 µM; in [2], 13 µM; in experiment [3] it was 10.1 µM; in [4], 22 µM.

For `CSc1ccc(C(O)C2=C3C=C[C@@H]4C[C@@]3(OC2=O)[C@H]2CCCCN42)cc1` (stereo partly specified), the inhibition in [6] stood at 30.9%. Besides, the IC50 in [1] came out at 9.05 µM; in experiment [2], 17.8 µM; in experiment [3], 16.7 µM; in experiment [4] it was 21 µM.

As to `CC[C@@]1(O)C(=O)OCc2c1cc1n(c2=O)Cc2cc3ccccc3nc2-1` [CAMPTOTHECIN], the half-maximal inhibitory concentration (IC50) in experiment [1] is 0.12 µM; in experiment [2], 59.1 µM; in [3] it was 29.8 µM; in experiment [4], over 100 µM. The inhibition result in experiment [12] was “Active”.
